Source: ChEMBL document CHEMBL1806443, “Novel imidazo[4,5-b]pyridine and triaza-benzo[c]fluorene derivatives: synthesis, antiproliferative activity and DNA binding studies” (Eur J Med Chem, 2011)
Active and inactive are the calls of the source. The rule behind the calls is not given here.

Legend:
WI-38 [1] = experiment: Antiproliferative activity against human WI38 cells after 72 hrs by MTT assay; assay type: cell-based
In short: (§1)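 Monolayer cells in DMEM with 10% FBS, 2 mM L-glutamine, penicillin and streptomycin at 37 °C, 5% CO2. Seeded at 3000-6000 cells/well by doubling time on day 0. Five 10-fold dilutions (0.01–100 µM) were added and incubated 72 h. MTT read-out, converted to percentage growth. IC50 by linear regression between bracketing concentrations. Quadruplicate points, three independent experiments, ANOVA/Tukey p<0.05.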

MIA PaCa-2 [2] = experiment: Antiproliferative activity against human MIAPaCa2 cells after 72 hrs by MTT assay; assay type: functional, cell-based; in short: as §1
SW-620 [3] = experiment: Antiproliferative activity against human SW620 cells after 72 hrs by MTT assay; assay type: functional, cell-based; in short: as §1
HEp-2 [4] = experiment: Antiproliferative activity against human Hep2 cells after 72 hrs by MTT assay; assay type: functional, cell-based; in short: as §1
SK-BR-3 [5] = experiment: Antiproliferative activity against human SKBR3 cells after 72 hrs by MTT assay; assay type: functional, cell-based; in short: as §1
MCF7 [6] = experiment: Antiproliferative activity against human MCF7 cells after 72 hrs by MTT assay; assay type: functional, cell-based; in short: as §1
HeLa [7] = experiment: Antiproliferative activity against human HeLa cells after 72 hrs by MTT assay; assay type: functional, cell-based; in short: as §1
WI-38 [8] = experiment: Cytostatic activity against human WI38 cells at 1 to 10 uM after 72 hrs by MTT assay; assay type: ADME, cell-based; conditions: wi-38, 72 h
In short: (§2)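 Monolayers in DMEM with 10% FBS, 2 mM L-glutamine, penicillin and streptomycin (37 °C, 5% CO2) were seeded at 3000–6000 cells/well on day 0. Five 10-fold dilutions (0.01–100 µM) were added, followed by 72-h incubation and MTT read-out. Absorbances were converted to percentage growth by the NIH formulae. Each point was run in quadruplicate in three experiments; ANOVA with Tukey test.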

SW-620 [9] = experiment: Cytostatic activity against human SW620 cells at 1 to 10 uM after 72 hrs by MTT assay; assay type: functional, cell-based; in short: as §2
MIA PaCa-2 [10] = experiment: Cytostatic activity against human MIAPaCa2 cells at 1 to 10 uM after 72 hrs by MTT assay; assay type: functional, cell-based; in short: as §2
SK-BR-3 [11] = experiment: Cytostatic activity against human SKBR3 cells at 1 to 10 uM after 72 hrs by MTT assay; assay type: functional, cell-based; in short: as §2
HEp-2 [12] = experiment: Cytostatic activity against human Hep2 cells at 1 to 10 uM after 72 hrs by MTT assay; assay type: functional, cell-based; in short: as §2
MCF7 [13] = experiment: Cytostatic activity against human MCF7 cells at 1 to 10 uM after 72 hrs by MTT assay; assay type: functional, cell-based; in short: as §2
HeLa [14] = experiment: Cytostatic activity against human HeLa cells at 1 to 10 uM after 72 hrs by MTT assay; assay type: functional, cell-based; in short: as §2

Structure (SMILES)	IC50 (WI-38 [1]; Homo sapiens, WI-38, 72 h)	IC50 (MIA PaCa-2 [2]; Homo sapiens, MIA PaCa-2, 72 h)	IC50 (SW-620 [3]; Homo sapiens, SW-620, 72 h)	IC50 (HEp-2 [4]; Homo sapiens, HEp-2, 72 h)	IC50 (SK-BR-3 [5]; Homo sapiens, SK-BR-3, 72 h)	IC50 (MCF7 [6]; Homo sapiens, MCF7, 72 h)	IC50 (HeLa [7]; Homo sapiens, HeLa, 72 h)	other results
C[n+]1cccc2c1nc1ccc3cc([N+](=O)[O-])ccc3n12	> 100 µM	> 100 µM	26.7 µM	31.5 µM	33.6 µM	> 100 µM	11.4 µM	–
Clc1cccnc1/C=C/c1nc2ncccc2[nH]1	> 100 µM	> 100 µM	> 100 µM	> 100 µM	53.1 µM	> 100 µM	> 100 µM	–
O=[N+]([O-])c1ccc2c(ccc3nc4ncc(Br)cc4n32)c1	> 100 µM	63.5 µM	61.2 µM	31.1 µM	8.11 µM	> 100 µM	13.4 µM	–
O=c1[nH]cc(F)c(=O)[nH]1 [FLUOROURACIL]	18.5 µM	11.5 µM	3.38 µM	> 100 µM	38.2 µM	42 µM	10.3 µM	–
Nc1ccc2c(ccc3nc4ncccc4n32)c1	–	–	–	–	–	–	–	IC50 (MIA PaCa-2 [2]; mia paca-2): 43.4 µM; IC50 (SW-620 [3]; sw-620): 25.9 µM; IC50 (HEp-2 [4]; hep-2): 26.7 µM; IC50 (SK-BR-3 [5]; sk-br-3): 3.64 µM; IC50 (MCF7 [6]; mcf7): 56 µM; IC50 (HeLa [7]; hela): 27.2 µM
Clc1ccccc1/C=C/c1nc2ncccc2[nH]1	> 100 µM	59.1 µM	50.9 µM	29.3 µM	5.79 µM	25.6 µM	31.6 µM	Activity (WI-38 [8]): Toxic; Activity (SW-620 [9]): Active; Activity (MIA PaCa-2 [10]): Active; Activity (SK-BR-3 [11]): Active; Activity (HEp-2 [12]): Active; Activity (MCF7 [13]): Active; Activity (HeLa [14]): Active
Nc1ccc2c(ccc3nc4ncc(Br)cc4n32)c1 [listing 1 of 3 here]	85.4 µM	33 µM	38.6 µM	14.1 µM	7.76 µM	61.7 µM	30.9 µM	Activity (WI-38 [8]): Toxic
c1cnc2ccc3nc4ncccc4n3c2c1	> 100 µM	> 100 µM	> 100 µM	> 100 µM	> 100 µM	> 100 µM	> 100 µM	–
O=[N+]([O-])c1ccc2c(ccc3nc4ncccc4n32)c1	75.7 µM	> 100 µM	> 100 µM	> 100 µM	42.7 µM	> 100 µM	52.8 µM	–
N#Cc1ccc2ccc3nc4ncccc4n3c2c1	51.5 µM	> 100 µM	> 100 µM	47.3 µM	67.7 µM	> 100 µM	39.5 µM	–
O=[N+]([O-])c1ccc(Cl)c(/C=C/c2nc3ncc(Br)cc3[nH]2)c1	6.48 µM	30.6 µM	7.99 µM	0.91 µM	59.9 µM	8.81 µM	3.68 µM	Activity (WI-38 [8]): Toxic; Activity (SW-620 [9]): Active; Activity (MIA PaCa-2 [10]): Active; Activity (SK-BR-3 [11]): Active; Activity (HEp-2 [12]): Active; Activity (MCF7 [13]): Active; Activity (HeLa [14]): Active
c1ccc2c(c1)ccc1nc3ncccc3n12 [7,8,11b-triazabenzo[c]fluorene]	47.4 µM	80.5 µM	78.3 µM	52.3 µM	83.5 µM	75.5 µM	14.3 µM	–
Nc1ccc2c(ccc3nc4ncc(Br)cc4n32)c1 [listing 2 of 3 here]	–	–	–	–	–	–	–	Activity (SW-620 [9]): Active; Activity (MIA PaCa-2 [10]): Active; Activity (SK-BR-3 [11]): Active; Activity (HEp-2 [12]): Active; Activity (MCF7 [13]): Active; Activity (HeLa [14]): Active
N#Cc1ccc(/C=C/c2nc3ncc(Br)cc3[nH]2)cc1	6.76 µM	8.17 µM	7.11 µM	5.69 µM	4.31 µM	7.82 µM	2.88 µM	Activity (WI-38 [8]): Toxic; Activity (SW-620 [9]): Active; Activity (MIA PaCa-2 [10]): Active; Activity (SK-BR-3 [11]): Active; Activity (HEp-2 [12]): Active; Activity (MCF7 [13]): Active; Activity (HeLa [14]): Active
C(=C\c1nc2ncccc2[nH]1)/c1ccccc1	3.87 µM	4.39 µM	4.64 µM	3.89 µM	2.06 µM	7.57 µM	2.22 µM	Activity (WI-38 [8]): Toxic; Activity (SW-620 [9]): Active; Activity (MIA PaCa-2 [10]): Active; Activity (SK-BR-3 [11]): Active; Activity (HEp-2 [12]): Active; Activity (MCF7 [13]): Active; Activity (HeLa [14]): Active
O=[N+]([O-])c1ccc(Cl)c(/C=C/c2nc3ncccc3[nH]2)c1	61.6 µM	38.8 µM	52 µM	49.4 µM	1.8 µM	53.6 µM	45.1 µM	–
Nc1ccc2c(ccc3nc4ncc(Br)cc4n32)c1 [listing 3 of 3 here]	–	–	–	–	–	–	–	IC50 (WI-38 [1]; wi-38): 85.1 µM; IC50 (MIA PaCa-2 [2]; mia paca-2): 40.3 µM; IC50 (SW-620 [3]; sw-620): 40.7 µM; IC50 (HEp-2 [4]; hep-2): 21.6 µM; IC50 (SK-BR-3 [5]; sk-br-3): 7.56 µM; IC50 (MCF7 [6]; mcf7): 67.3 µM; IC50 (HeLa [7]; hela): 37.7 µM
N#Cc1ccc(/C=C/c2nc3ncccc3[nH]2)cc1	> 100 µM	> 100 µM	> 100 µM	84.9 µM	86.6 µM	12.9 µM	47.1 µM	–
